Source: ChEMBL document CHEMBL3397016, “SAR-studies of γ-secretase modulators with PPARγ-agonistic and 5-lipoxygenase-inhibitory activity for Alzheimer's disease” (Bioorg Med Chem Lett, 2015)
Active and inactive are the calls of the source. The calls are words filed in the database; no cut-off is given here.

Assays:
[1] = molecular target: T1, Peroxisome proliferator-activated receptor gamma (Homo sapiens) (UniProt P37231); assay: Activation of human PPARgamma ligand binding domain expressed in COS7 cells by dual luciferase reporter gene assay relative to 1 uM pioglitazone; type: cell-based; settings: COS-7
T1 sequence (whole entry): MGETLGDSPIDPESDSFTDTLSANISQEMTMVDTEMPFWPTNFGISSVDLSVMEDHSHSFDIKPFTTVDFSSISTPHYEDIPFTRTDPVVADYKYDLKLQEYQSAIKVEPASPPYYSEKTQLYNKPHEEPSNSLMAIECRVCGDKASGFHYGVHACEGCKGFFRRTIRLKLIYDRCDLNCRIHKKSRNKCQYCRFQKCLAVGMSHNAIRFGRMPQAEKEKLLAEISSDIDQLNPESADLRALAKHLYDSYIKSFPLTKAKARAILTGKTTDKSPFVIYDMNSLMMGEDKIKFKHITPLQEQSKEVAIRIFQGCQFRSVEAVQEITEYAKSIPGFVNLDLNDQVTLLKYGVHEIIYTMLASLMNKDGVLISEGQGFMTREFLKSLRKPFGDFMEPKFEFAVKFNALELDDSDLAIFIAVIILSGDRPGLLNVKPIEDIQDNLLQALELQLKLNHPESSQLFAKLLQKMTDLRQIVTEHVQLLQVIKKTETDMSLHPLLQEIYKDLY

[2] = molecular target: T2, Polyunsaturated fatty acid 5-lipoxygenase (Homo sapiens, UniProt P09917); assay: Inhibition of 5-LO in human PMNL assessed as reduction in 5-LO product formation pre-incubated for 15 mins before addition of arachidonic acid substrate by HPLC analysis
T2 sequence (P09917 whole entry): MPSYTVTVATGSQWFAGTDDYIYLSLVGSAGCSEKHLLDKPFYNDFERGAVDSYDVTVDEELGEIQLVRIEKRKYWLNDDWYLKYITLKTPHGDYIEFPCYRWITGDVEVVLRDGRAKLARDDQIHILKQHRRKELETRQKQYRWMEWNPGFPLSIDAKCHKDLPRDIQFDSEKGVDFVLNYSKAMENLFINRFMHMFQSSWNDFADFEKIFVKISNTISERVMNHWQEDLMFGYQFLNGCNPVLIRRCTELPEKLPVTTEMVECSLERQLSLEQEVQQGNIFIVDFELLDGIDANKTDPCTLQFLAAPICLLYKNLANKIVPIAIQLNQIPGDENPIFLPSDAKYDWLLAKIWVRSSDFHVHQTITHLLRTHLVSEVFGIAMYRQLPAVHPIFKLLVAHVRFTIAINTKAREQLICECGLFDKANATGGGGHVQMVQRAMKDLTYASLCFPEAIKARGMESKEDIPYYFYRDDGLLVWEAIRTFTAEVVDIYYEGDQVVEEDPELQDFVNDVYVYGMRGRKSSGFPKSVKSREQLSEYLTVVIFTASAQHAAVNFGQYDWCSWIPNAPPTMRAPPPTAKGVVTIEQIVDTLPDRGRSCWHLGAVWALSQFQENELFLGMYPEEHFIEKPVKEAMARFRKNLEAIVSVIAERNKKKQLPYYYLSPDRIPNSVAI

[3] = molecular target: T3, Peroxisome proliferator-activated receptor gamma (Homo sapiens, UniProt P37231); assay: Activation of human PPARgamma ligand binding domain expressed in COS7 cells by dual luciferase reporter gene assay; type: cell-based, COS-7
T3 sequence (P37231 whole entry): T1 sequence (whole entry)

[4] = molecular target: T4, Presenilin-1 (Homo sapiens, UniProt P49768); assay: Activation of wild-type human presenilin-1 stably overexpressed in CHO cells co-expressing wild-type human amyloid precursor protein assessed as amyloid beta 38 formation after 24 hrs by ELISA; type: cell-based
[5] = molecular target: T4, Presenilin-1; assay: Inhibition of wild-type human presenilin-1 stably overexpressed in CHO cells co-expressing wild-type human amyloid precursor protein assessed as inhibition of amyloid beta 42 formation after 24 hrs by ELISA; type: cell-based
[6] = molecular target: T5, Prostaglandin G/H synthase 1 (Ovis aries) (UniProt P05979); assay: Inhibition of ovine COX1-mediated 12-HHT formation assessed as remaining activity at 10 uM preincubated for 5 mins before arachidonic acid addition by HPLC analysis
T5 sequence (whole entry): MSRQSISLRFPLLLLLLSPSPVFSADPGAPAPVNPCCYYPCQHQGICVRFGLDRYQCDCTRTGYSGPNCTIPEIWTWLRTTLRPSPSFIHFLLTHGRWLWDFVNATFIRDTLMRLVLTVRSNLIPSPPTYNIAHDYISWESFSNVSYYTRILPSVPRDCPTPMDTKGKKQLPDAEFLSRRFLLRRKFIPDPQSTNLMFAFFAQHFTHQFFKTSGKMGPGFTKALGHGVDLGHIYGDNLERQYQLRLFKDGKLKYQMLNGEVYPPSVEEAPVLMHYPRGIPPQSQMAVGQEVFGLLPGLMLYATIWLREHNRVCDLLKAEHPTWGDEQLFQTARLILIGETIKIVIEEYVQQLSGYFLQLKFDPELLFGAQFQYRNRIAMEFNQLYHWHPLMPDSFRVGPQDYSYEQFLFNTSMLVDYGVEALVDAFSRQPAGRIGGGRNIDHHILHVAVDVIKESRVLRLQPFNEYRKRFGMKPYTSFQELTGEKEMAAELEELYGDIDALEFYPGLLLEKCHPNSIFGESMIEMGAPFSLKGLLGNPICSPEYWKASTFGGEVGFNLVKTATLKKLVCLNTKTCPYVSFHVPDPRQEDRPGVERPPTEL
Procedure, shortened: (§1)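 Cell-free enzyme assays. Data given either as IC50 or as remaining enzyme activity at 10 µM test concentration.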

[7] = molecular target: T6, Prostaglandin G/H synthase 2 (Homo sapiens, UniProt P35354); assay: Inhibition of human recombinant COX2-mediated 12-HHT formation preincubated for 5 mins before arachidonic acid addition by HPLC analysis; procedure, shortened: as §1
T6 sequence (P35354 whole entry): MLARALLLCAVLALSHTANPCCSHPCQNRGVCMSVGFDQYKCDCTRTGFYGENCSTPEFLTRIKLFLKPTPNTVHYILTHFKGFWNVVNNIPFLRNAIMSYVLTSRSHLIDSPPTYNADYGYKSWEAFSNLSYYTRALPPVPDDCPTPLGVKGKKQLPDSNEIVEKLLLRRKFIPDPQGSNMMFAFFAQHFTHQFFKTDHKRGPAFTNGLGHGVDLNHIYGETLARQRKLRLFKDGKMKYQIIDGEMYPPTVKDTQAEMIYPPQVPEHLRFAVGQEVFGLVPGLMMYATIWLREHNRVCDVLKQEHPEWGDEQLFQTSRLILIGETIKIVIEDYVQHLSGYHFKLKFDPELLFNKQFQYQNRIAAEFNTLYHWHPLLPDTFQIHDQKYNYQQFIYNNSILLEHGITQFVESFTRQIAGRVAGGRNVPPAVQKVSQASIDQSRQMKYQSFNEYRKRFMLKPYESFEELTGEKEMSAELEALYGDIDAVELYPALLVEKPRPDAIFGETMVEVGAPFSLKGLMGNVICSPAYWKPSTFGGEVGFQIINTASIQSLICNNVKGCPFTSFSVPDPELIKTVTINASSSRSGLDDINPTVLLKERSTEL

[8] = molecular target: T7, Prostaglandin E synthase (Homo sapiens, UniProt O14684); assay: Inhibition of mPGES-1-mediated PGE2 formation in interleukin-1beta-stimulated human A549 microsomal membranes preincubated for 15 mins before PGH2 addition by RP-HPLC analysis
T7 sequence (O14684 whole entry): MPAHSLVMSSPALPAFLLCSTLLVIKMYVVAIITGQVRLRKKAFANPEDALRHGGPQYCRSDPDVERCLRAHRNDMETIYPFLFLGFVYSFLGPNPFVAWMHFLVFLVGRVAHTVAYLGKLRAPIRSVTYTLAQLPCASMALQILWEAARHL

[9] = molecular target: T8, Prostaglandin G/H synthase 2 (Homo sapiens) (UniProt P35354); assay: Inhibition of human recombinant COX2-mediated 12-HHT formation assessed as remaining activity at 10 uM preincubated for 5 mins before arachidonic acid addition by HPLC analysis; procedure, shortened: as §1
T8 sequence (whole entry): T6 sequence (P35354 whole entry)

[10] = molecular target: T9, Prostaglandin G/H synthase 1 (Ovis aries, UniProt P05979); assay: Inhibition of ovine COX1-mediated 12-HHT formation preincubated for 5 mins before arachidonic acid addition by HPLC analysis; procedure, shortened: as §1
T9 sequence (P05979 whole entry): T5 sequence (whole entry)

Row | Compound | max activation [1] | IC50 ([2]; read-out: IC50) | EC50 ([3]; read-out: EC50) | EC50 [4] | IC50 [5] | Activity [6] | IC50 [7] | IC50 [8] | Activity [9] | IC50 [10] | IC50 [2] | EC50 ([3]; cos-7)
1 | CCCC/C(=C\c1cc(Oc2ccccc2)ccc1OCc1ccc(C(F)(F)F)cc1)C(=O)O | 76% | 2.1 µM | 0.72 µM | 15.6 µM | 14.9 µM | – | – | – | – | – | – | –
2 | CCCC/C(=C\c1cc(OCc2ccccc2)ccc1OCc1ccc(C(F)(F)F)cc1)C(=O)O | 108% | 0.55 µM | 11.7 µM | 14.1 µM | 19.3 µM | 86.6% | > 10 µM | 5.6 µM | 84.8% | > 10 µM | – | –
3 | CCCC/C(=C\c1cc(OCc2ccc(-c3ccccc3)cc2)ccc1OCc1ccc(C(F)(F)F)cc1)C(=O)O | – | – | – | 3.2 µM | 11.9 µM | – | – | – | – | – | Not Active | Not Active
4 | CCCC/C(=C\c1cc(OCc2ccc(-c3csc(C)n3)cc2)ccc1OCc1ccc(C(F)(F)F)cc1)C(=O)O | – | 6.7 µM | – | 2.2 µM | 20.2 µM | – | – | – | – | – | – | Not Active
5 | CCCC/C(=C\c1cc(OCc2ccc(Cl)c(Cl)c2)ccc1OCc1ccc(C(F)(F)F)cc1)C(=O)O | 56% | 0.3 µM | 2.11 µM | 3.2 µM | 2 µM | 59.4% | > 10 µM | 1.6 µM | 73.3% | > 10 µM | – | –
6 | CCCCC(Sc1nc(OCCC2CCCCC2)cc(OCCC2CCCCC2)n1)C(=O)O (stereo unspecified) | 71% | – | – | 4.6 µM | 5.1 µM | – | – | – | – | – | – | –
7 | CCCC/C(=C\c1cc(OC/C=C/c2ccccc2)ccc1OCc1ccc(C(F)(F)F)cc1)C(=O)O | 56% | 0.75 µM | 12.9 µM | 2.5 µM | 4.1 µM | 69.5% | > 10 µM | 5 µM | 77.7% | > 10 µM | – | –
8 | CCCC/C(=C\c1cc(OCc2csc(-c3ccc(C(F)(F)F)cc3)n2)ccc1OCc1ccc(C(F)(F)F)cc1)C(=O)O | inactive | 0.9 µM | – | 10.7 µM | 2.3 µM | 73.5% | > 10 µM | > 10 µM | 84.4% | > 10 µM | – | Not Active
9 | CCCC/C(=C\c1cc(OCc2ccc(C(F)(F)F)cc2)ccc1OCc1ccc(C(F)(F)F)cc1)C(=O)O | – | – | – | 1.1 µM | 1.2 µM | – | > 10 µM | > 10 µM | – | > 10 µM | – | –
10 | CCCC/C(=C\c1cc(OCc2ccc(Oc3ccccn3)cc2)ccc1OCc1ccc(C(F)(F)F)cc1)C(=O)O | – | 0.2 µM | – | 4.5 µM | 5 µM | 75.7% | > 10 µM | 10 µM | 91.1% | > 10 µM | – | Not Active
11 | CCCC/C(=C\c1cc(OCc2ccc(CCCC)cc2)ccc1OCc1ccc(C(F)(F)F)cc1)C(=O)O | – | – | – | 4.4 µM | 4.4 µM | – | – | – | – | – | Not Active | Not Active
12 | CCCC/C(=C\c1cc(OCc2ccc(OCc3ccccc3)cc2)ccc1OCc1ccc(C(F)(F)F)cc1)C(=O)O | – | – | – | 1.8 µM | 8.5 µM | – | – | – | – | – | Not Active | Not Active
13 | CCCCC(Sc1nc(OCCc2ccccc2)cc(OCCc2ccccc2)n1)C(=O)O (stereo unspecified) | 61% | – | – | 11.3 µM | 22.8 µM | – | – | – | – | – | – | –
14 | CCCC/C(=C\c1cc(OCc2cccnc2)ccc1OCc1ccc(C(F)(F)F)cc1)C(=O)O | 120% | 2.3 µM | 2.56 µM | 23.2 µM | 32.1 µM | – | – | – | – | – | – | –
